What was measured:
[1] = target: T1, Histidine-rich protein PFHRP-II (Plasmodium falciparum) (UniProt P05227); test: Antiplasmodial activity as IC50 against Beta-hematin formation; assay type: functional
T1 sequence (whole entry): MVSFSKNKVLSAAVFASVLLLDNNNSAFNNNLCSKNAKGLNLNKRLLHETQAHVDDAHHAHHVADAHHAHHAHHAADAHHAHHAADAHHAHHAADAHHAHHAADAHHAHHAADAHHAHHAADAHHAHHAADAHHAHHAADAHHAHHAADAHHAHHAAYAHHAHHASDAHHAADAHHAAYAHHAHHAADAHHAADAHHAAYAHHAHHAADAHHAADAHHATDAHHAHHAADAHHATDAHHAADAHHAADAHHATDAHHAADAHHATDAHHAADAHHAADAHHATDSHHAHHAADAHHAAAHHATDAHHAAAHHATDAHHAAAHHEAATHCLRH
Method in brief: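 β-Hematin inhibition (BHIA) assay: hemin (0.4 µmol/well) in DMSO with compound at 0.25–2 (or 4) molar equivalents to hemin, in triplicate. Final DMSO was 25%. Formation started with 8 M acetate buffer pH 5.0, then 37 °C for 18 h. The centrifuged pellet was dissolved in 0.1 M NaOH and read at 405 nm. BHIA50 is the drug equivalents relative to hemin giving 50% inhibition.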

[2] = test system: Mus musculus; test: In vivo antimalarial activity of compound against Plasmodium berghei was determined as suppression of parasitemia in mice (Mus musculus) at 50 mg/kg treated for 4 days; assay type: functional
[3] = Ionization constant for the compound; assay type: physicochemical
[4] = test system: Plasmodium falciparum; test: In vitro antiplasmodial activity for Plasmodium falciparum; assay type: functional, organism-based
Method in brief: (§1)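 P. falciparum K1 ring-stage cultures in human A+ erythrocytes (RPMI 1640, A+ serum, glucose), at 2.5% hematocrit and 1% parasitemia. Two-fold serial dilutions in duplicate, final DMSO ≤0.5%. Incubated 48 h at 37 °C under 93% N2/3% O2/4% CO2. Growth read as parasite lactate dehydrogenase activity (APAD/NBT, 550 nm). IC50 by linear regression; at least three separate determinations.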

[5] = test system: Mus musculus; test: Mean survival time taken as number of days before illness due to Plasmodium berghei when mice (Mus musculus) treated with 50 mg/kg dose for 4 days; assay type: functional
Method in brief: (§2)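 Peters' 4-day suppressive test in female BALB/c mice (18-20 g), five per group. Each mouse got 1 × 10^7 P. berghei ANKA-infected erythrocytes iv. Drug was given ip in 0.2 mL daily for 4 consecutive days. Survival time was the number of days before signs of malaria illness, compared with untreated infected controls.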

[6] = test system: Plasmodium falciparum; test: […] accumulation into acidic parasitic food vacuole (pH=5.5) relative to Cryptolepine; assay type: functional
Method in brief: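 Calculated from each compound's spectrophotometric pKa via a pH-trapping equation, assuming food-vacuole pH 5.5 and external pH 7.4. The result is expressed relative to cryptolepine's ratio. pKa came from UV spectra (0.05 mg mL-1) in at least seven buffers of pH 5.8–13.0, plus 0.1 M NaOH and 0.1 M HCl. pKa was taken as the midpoint of the λmax absorbance plot. Two experiments per compound.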

[7] = organism: Mus musculus; test: Mean survival time taken as number of days before illness due to Plasmodium berghei in untreated mice (Mus musculus); assay type: functional; method in brief: as §2
[8] = test system: MAC15A; test: Ratio of cytotoxic to that of antiplasmodial activity was determined; assay type: functional, Mus musculus
[9] = test system: Plasmodium falciparum; test: Normalized IC50 as product of antiplasmodial IC50 and vacuolar accumulation IC50; assay type: functional, organism-based
[10] = test system: Plasmodium falciparum; test: […] accumulation into acidic parasitic food vacuole at pH=5.5; assay type: functional
[11] = test system: MAC15A; test: Cytotoxicity against MAC15A mouse adenocarcinomas of the colon cells; assay type: functional, cell-based
Method in brief: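 MTT assay. MAC15A cells were seeded at 2 × 10^3 per well and attached overnight at 37 °C, 5% CO2. Drugs were dissolved in DMSO and diluted in medium (max 0.1% DMSO), eight wells per concentration, 96 h exposure. MTT (0.5 mg/mL) was then added for 24 h. Formazan was dissolved in DMSO and read at 550 nm. Survival is relative to vehicle control; IC50 from triplicate experiments.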

[12] = test system: Mus musculus; test: In vivo antimalarial activity of compound against Plasmodium berghei in mice (Mus musculus) at dose of 50 mg/kg treated for 4 days; assay type: functional
[13] = test system: Plasmodium falciparum; test: In vitro antiplasmodial concentration against multidrug-resistant Plasmodium falciparum K1; assay type: functional, organism-based; method in brief: as §1
[14] = test system: Mus musculus; test: In vivo antimalarial activity of compound against Plasmodium berghei was determined as suppression of parasitemia in mice (Mus musculus) at 25 mg/kg treated for 4 days; assay type: functional
Method in brief: (§3)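 Peters 4-day suppressive test in female BALB/c mice (18–20 g), five per group. Mice were infected iv with 1 × 10^7 P. berghei ANKA-infected erythrocytes. Drug was given ip daily for four consecutive days. Blood smears were taken on day 5, and % parasitemia suppression was calculated against untreated infected controls. Survival was recorded as days until signs of malaria illness.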

[15] = test system: Mus musculus; test: In vivo antimalarial activity of compound against Plasmodium berghei was determined as suppression of parasitemia in mice (Mus musculus) at 6.25 mg/kg treated for 4 days; assay type: functional; method in brief: as §3
[16] = test system: Mus musculus; test: In vivo antimalarial activity of compound against Plasmodium berghei in mice (Mus musculus) at dose of 6.25 mg/kg treated for 4 days; assay type: functional; method in brief: as §3
[17] = test system: Mus musculus; test: Mean survival time taken as number of days before illness due to Plasmodium berghei when mice (Mus musculus) treated with 3.125 mg/kg dose for 4 days; assay type: functional; method in brief: as §2
[18] = test system: Mus musculus; test: Mean survival time taken as number of days before illness due to Plasmodium berghei when mice (Mus musculus) treated with 6.25 mg/kg dose for 4 days; assay type: functional; method in brief: as §2
[19] = test system: Mus musculus; test: Mean survival time taken as number of days before illness due to Plasmodium berghei when mice (Mus musculus) treated with 12.5 mg/kg dose for 4 days; assay type: functional; method in brief: as §2
[20] = test system: Mus musculus; test: In vivo antimalarial activity of compound against Plasmodium berghei in mice (Mus musculus) at dose of 3.125 mg/kg treated for 4 days; assay type: functional; method in brief: as §3
[21] = test system: Mus musculus; test: In vivo antimalarial activity of compound against Plasmodium berghei was determined as suppression of parasitemia in mice (Mus musculus) at 3.125 mg/kg treated for 4 days; assay type: functional; method in brief: as §3
[22] = test system: Mus musculus; test: Mean survival time taken as number of days before illness due to Plasmodium berghei when mice (Mus musculus) treated with 25 mg/kg dose for 4 days; assay type: functional; method in brief: as §2
[23] = test system: Mus musculus; test: In vivo antimalarial activity of compound against Plasmodium berghei was determined as suppression of parasitemia in mice (Mus musculus) at 12.5 mg/kg treated for 4 days; assay type: functional; method in brief: as §3
[24] = test system: Mus musculus; test: In vivo antimalarial activity of compound against Plasmodium berghei in mice (Mus musculus) at dose of 25 mg/kg treated for 4 days; assay type: functional; method in brief: as §3
[25] = test system: Mus musculus; test: In vivo antimalarial activity of compound against Plasmodium berghei in mice (Mus musculus) at dose of 12.5 mg/kg treated for 4 days; assay type: functional; method in brief: as §3

Which BHIA50 [1] does the source give for `COc1ccc2c(c1)cc1[nH]c3ccccc3c1[n+]2C.[Cl-]` here?
Its BHIA50 is 1.96.

And the Suppression of parasitemia [2]?
Its Suppression of parasitemia is 9.3%.

And the pKa [3]?
The pKa was 11.4.

And the IC50 ([4]; Plasmodium falciparum)?
The IC50 was 950 nM.

What about the Mean survival time [5] of the same molecule?
Its Mean survival time is 5 days.

And the Ratio [6]?
The Ratio was 1.

And the Mean survival time [7]?
The Mean survival time was 5 days.

What about the Ratio [8] of the same molecule?
Its Ratio is 4.54.

And the IC50 [9]?
Its IC50 is 950 nM.

And the Vascular accumulation ratio [10]?
The Vascular accumulation ratio was 79.43.

And the IC50 ([11]; Mus musculus, MAC15A)?
The IC50 was 4310 nM.

And the Parasitemia [12]?
The Parasitemia was 12.08%.

And the IC50 [13]?
The IC50 was 950 nM.

With `C[n+]1c2ccc(F)cc2cc2[nH]c3ccc(Br)cc3c21.[Cl-]` as the molecule, how does the IC50 ([4]; Plasmodium falciparum) read?
Its IC50 is 63 nM.

What about the Ratio [8] of the same molecule?
Its Ratio is 21.4.

And the IC50 ([11]; Mus musculus, MAC15A)?
Its IC50 is 1350 nM.

With `C[n+]1c2ccc(Cl)c(Cl)c2cc2[nH]c3ccccc3c21.[Cl-]` as the molecule, how does the IC50 ([4]; Plasmodium falciparum) read?
Its IC50 is 88 nM.

What about the Ratio [8] of the same molecule?
Its Ratio is 21.7.

What about the IC50 ([11]; Mus musculus, MAC15A) of the same molecule?
Its IC50 is 1910 nM.

For `C[n+]1c2ccccc2cc2[nH]c3c([N+](=O)[O-])cc([N+](=O)[O-])cc3c21.[Cl-]`, which BHIA50 [1] is on record?
Its BHIA50 is 0.92.

What about the pKa [3] of the same molecule?
The pKa was 6.4.

And the IC50 [9]?
The IC50 was 6.5 nM.

What about the Vascular accumulation ratio [10] of the same molecule?
Its Vascular accumulation ratio is 0.813.

What does the source list for `C[n+]1c2ccccc2cc2[nH]c3cc(Cl)ccc3c21.[Cl-]`?
IC50 [4]: > 1000 nM; Ratio [8]: <8.15; IC50 ([11]; mac15a): 8150 nM

Which IC50 ([4]; Plasmodium falciparum) does the source give for `C[n+]1c2ccc(Cl)cc2cc2[nH]c3ccccc3c21.[Cl-]` here?
Its IC50 is 166 nM.

What about the Ratio [8] of the same molecule?
The Ratio was 13.5.

And the IC50 ([11]; Mus musculus, MAC15A)?
Its IC50 is 2240 nM.

What does the source list for `Cc1ccc2cc3[nH]c4ccc(Br)cc4c3[n+](C)c2c1.[Cl-]`?
IC50 ([4]; Plasmodium falciparum): 260 nM; Ratio [8]: 20; IC50 ([11]; Mus musculus, MAC15A): 5210 nM

With `Cc1ccc2c(c1)cc1[nH]c3ccccc3c1[n+]2C.[Cl-]` as the molecule, how does the IC50 ([4]; Plasmodium falciparum) read?
Its IC50 is 419 nM.

And the Ratio [8]?
Its Ratio is 9.81.

And the IC50 ([11]; Mus musculus, MAC15A)?
The IC50 was 4110 nM.

For `C[n+]1c2ccc(Br)cc2cc2[nH]c3ccc(Br)cc3c21.[Cl-]`, which BHIA50 [1] is on record?
Its BHIA50 is 1.53.

And the Suppression of parasitemia [14]?
Its Suppression of parasitemia is 91.4%.

What about the Suppression of parasitemia [15] of the same molecule?
Its Suppression of parasitemia is 46.7%.

What about the Parasitemia [16] of the same molecule?
The Parasitemia was 7.67%.

And the Mean survival time [17]?
The Mean survival time was 10 days.

And the Mean survival time [18]?
The Mean survival time was 11.6 days.

What about the pKa [3] of the same molecule?
The pKa was 9.1.

What about the Mean survival time [19] of the same molecule?
Its Mean survival time is 11.8 days.

What about the Parasitemia [20] of the same molecule?
The Parasitemia was 12.1%.

And the Ratio [6]?
Its Ratio is 0.99.

What about the Suppression of parasitemia [21] of the same molecule?
Its Suppression of parasitemia is 15.9%.

What about the Mean survival time [7] of the same molecule?
Its Mean survival time is 10 days.

What about the Ratio [8] of the same molecule?
The Ratio was 123.

And the Mean survival time [22]?
The Mean survival time was 15 days.

And the Vascular accumulation ratio [10]?
The Vascular accumulation ratio was 77.9.

What about the Suppression of parasitemia [23] of the same molecule?
Its Suppression of parasitemia is 75.4%.

What about the Parasitemia [24] of the same molecule?
The Parasitemia was 1.24%.

What about the Parasitemia [25] of the same molecule?
Its Parasitemia is 3.55%.

Which BHIA50 [1] does the source give for `C[n+]1c2ccc(F)cc2cc2[nH]c3ccccc3c21.[Cl-]` here?
Its BHIA50 is 1.24.

What about the Suppression of parasitemia [2] of the same molecule?
The Suppression of parasitemia was 55.1%.

What about the pKa [3] of the same molecule?
The pKa was 11.2.

What about the IC50 ([4]; Plasmodium falciparum) of the same molecule?
The IC50 was 1210 nM.

And the Mean survival time [5]?
Its Mean survival time is 5 days.

What about the Ratio [6] of the same molecule?
The Ratio was 1.

What about the Mean survival time [7] of the same molecule?
The Mean survival time was 5 days.

What about the Ratio [8] of the same molecule?
The Ratio was 3.96.

And the IC50 [9]?
The IC50 was 1210 nM.

And the Vascular accumulation ratio [10]?
Its Vascular accumulation ratio is 79.41.

And the IC50 ([11]; Mus musculus, MAC15A)?
Its IC50 is 4790 nM.

What about the Parasitemia [12] of the same molecule?
Its Parasitemia is 5.98%.

And the IC50 [13]?
The IC50 was 1210 nM.

For `C[n+]1c2c(Cl)cccc2cc2[nH]c3ccccc3c21.[Cl-]`, which IC50 ([4]; Plasmodium falciparum) is on record?
Its IC50 is 4690 nM.

And the Ratio [8]?
The Ratio was 0.76.

What about the IC50 ([11]; Mus musculus, MAC15A) of the same molecule?
Its IC50 is 3540 nM.

For `C[n+]1c2cc(Cl)c(Cl)cc2cc2[nH]c3ccccc3c21.[Cl-]`, which IC50 ([4]; Plasmodium falciparum) is on record?
The IC50 was 356 nM.

What about the Ratio [8] of the same molecule?
Its Ratio is 9.33.

What about the IC50 ([11]; Mus musculus, MAC15A) of the same molecule?
Its IC50 is 3320 nM.

From ChEMBL document CHEMBL1143585, “Synthesis of some cryptolepine analogues, assessment of their antimalarial and cytotoxic activities, and consideration of their antimalarial mode of action” (J Med Chem, 2005)
